# Compound activity (PubChem BioAssay)
# SENP1 FRET inh: human SENP1 catalytic domain inhibitors, primary screen, biochemical, FRET, uHTS. Sentrin-specific protease 1 (Homo sapiens), Q9P0U3. recombinant SENP1 catalytic domain, CyPet-SUMO1-YPet FRET cleavage. inhibition, % at 10 µM. 0.21% of 360,000 active;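 active = inhibition at least 30% at 10 µM, raw YFP signal under a set limit, fluorescence ratio 0.5 to 1.5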;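 note: 0% = enzyme with DMSO and 100% = no enzyme wells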
# Target sequence (Q9P0U3 419-644 limits assumed): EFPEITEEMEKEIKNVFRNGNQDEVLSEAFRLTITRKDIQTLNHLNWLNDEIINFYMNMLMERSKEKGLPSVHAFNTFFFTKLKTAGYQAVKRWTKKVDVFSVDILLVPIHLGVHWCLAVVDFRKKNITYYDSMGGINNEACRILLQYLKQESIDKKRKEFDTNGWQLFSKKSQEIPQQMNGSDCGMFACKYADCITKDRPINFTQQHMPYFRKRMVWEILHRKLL
#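 material = recombinant human SENP1 catalytic domain, His6-tagged | quantity = 20 pM enzyme | reagent = 25 nM SUMO1 FRET substrate | compound dosing = 10 µM single point, 0.5% DMSO | timing = 50 min enzyme reaction, room temperature, light-protected | detection = FRET, CFP and YFP emission | control set = no-enzyme low, enzyme-DMSO high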
# Rpn11 block: Rpn11 (PSMD14) deubiquitinase inhibitors, primary screen, biochemical, fluorescence polarization, uHTS; 0.59% of 360,000 active; human 26S proteasome, Ub4-pepOG fluorescence polarization; 20S core pre-blocked with epoxomicin; 26S proteasome non-ATPase regulatory subunit 14 (Homo sapiens), O00487; calls only at 20 µM;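 active = inhibition at 20 µM, scaled to each plate's controls, above about 33%, limit read from the data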
# HNF4A DNA FP: change in binding of human HNF4A to DNA, primary screen, biochemical, fluorescence polarization, FITC-DNA; 0.3% of 360,000 active; activity change, % at 10 µM; 1 h; Hepatocyte nuclear factor 4-alpha (Homo sapiens), P41235; in the data active = activity change above about 30%, passing the limit was not always enough
# TPT1 inhibitor: Candida albicans TPT1 enzyme inhibitors, primary screen, biochemical, fluorescence polarization; 0.81% of 300,000 active; recombinant caTPT1, FP RNA substrate dephosphorylation; tRNA 2'-phosphotransferase TPT1 (Candida albicans SC5314); inhibition, % at 5 µM; AID 1962, 2009;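 active = inhibition above the mean of all tested compounds plus 3 SD, set per screening campaign, cut at about 24% in these data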;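 note: plate controls were DMSO alone for no effect and ferristatin control at 100 nM for full effect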
# UBC9 SUMO inh: inhibitors of in vitro SUMOylation cascade, primary screen, biochemical, HTRF, uHTS. 0.36% of 290,000 active. HTRF SUMOylation assay, SAE1/SAE2 + UBC9. AID 2006, 2009. inhibition, % at 35 µM. SUMO-conjugating enzyme UBC9 (Homo sapiens), P63279; in the data active = inhibition above about 50%, passing the limit was not always enough
# Target sequence (P63279 whole entry, looked up): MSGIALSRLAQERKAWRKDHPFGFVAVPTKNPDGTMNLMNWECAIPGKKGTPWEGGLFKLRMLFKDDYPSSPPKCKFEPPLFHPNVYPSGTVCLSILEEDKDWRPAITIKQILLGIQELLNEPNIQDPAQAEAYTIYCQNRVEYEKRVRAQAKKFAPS
# CSN inh: inhibitors of CSN-mediated cullin deneddylation, primary screen, biochemical, fluorescence polarization, uHTS | inhibition, % at 12.5 µM | 0.38% of 360,000 active | Purified CSN, SCF-Nedd8-OG deneddylation | AID 651999, 2013;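 active = pattern-corrected inhibition above about 35%, with an unprinted fluorescence ratio check between 0.5 and 1.5, limit read from the data, passing the limit was not always enough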;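 note: 0% = enzyme with substrate and 100% = substrate without enzyme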
#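 assay system = purified human Csn5 enzyme expressed in HEK293T cells | amount = 0.24 nM enzyme | buffer or medium = Tris/NaCl/DTT buffer, pH 7.5 | reagent = 10 nM SCFSkp2-Nedd8OG | compound = one concentration, 12.5 µM, 0.25% DMSO | times = 90 min reaction at room temperature | signal = FP | read-out basis = % inhibition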
# * = called active by the depositor; i = inactive; nt = not tested or not shown; + = active, no number; ! = not active in a repeat. Only some compounds are listed: those with a hit (about 1.8% of all), similar ones and a draw of the others.
SMILES,SENP1 FRET inh,Rpn11 block,HNF4A DNA FP,TPT1 inhibitor,UBC9 SUMO inh,CSN inh
Cc1cc2c(c(CO)c1CCO)C(=O)[C@@H](C)[C@@H]2O,1,i,-9,nt,nt,2
Cc1cccc(OCCOC(=O)c2ccc(F)c(S(=O)(=O)N3CCOCC3)c2)c1,0,i,-4,nt,nt,-3
Cc1ccc(-c2cc(-c3ccco3)c(C#N)c(=O)[nH]2)cc1,-32,i,37,-4,62*,14
O=C(CC1C(=O)NCCN1Cc1cccc(F)c1)NC1CCC1 (stereo not given),-11,i,3,-5,2,-4
CCN(CCC(=O)Nc1cc([N+](=O)[O-])ccc1OC)Cc1ccccc1,3,i,2,2,69*,-3
Cc1ccn2c(=O)nc(SCC(=O)NCc3ccco3)nc2c1,-19,i,-5,-2,nt,0
Cc1cc(SCC(=O)OC/C(O)=C(\C#N)c2nc3ccccc3[nH]2)c(C)cc1Br,-45,i,12,9,55*,8
COC(=O)C1C2CC3c4[nH]c5cc(OC)ccc5c4CCN3CC2CC(OC(=O)CC(C)=O)C1OC (stereo not given),-27,nt,49*,nt,nt,11
N#CCSc1nc2c(sc(=S)n2Cc2ccco2)c(=O)n1-c1ccc(F)cc1,-2,i,58*,1,-16,5
Nc1ccc(N(CCO)CCO)cc1,21,i,-4,-4,60,8
N#CC1=C(c2ccc(-c3ccccc3)cc2)COC1=O,-18,+,8,17,28,16
Cc1ccc(NC(=O)Cn2c(=O)oc3cc(S(=O)(=O)N4CCC(C)CC4)ccc32)cc1C,2,i,0,-2,50*,1
Cc1cc(-c2ccc(Br)s2)nc(-n2cccc2)n1,-46,i,50*,nt,24,6
CCOc1cccc2cc(-c3nnc(NCc4ccco4)s3)c(=O)oc12,-20,i,-4,3,61*,-3
Nc1nnc(CC(=O)N/N=C/c2cc([N+](=O)[O-])cc(Br)c2O)s1,-11,i,-4,3,99*,2
O=C(CNCC1CCCCC1)Nc1cccc(S(=O)(=O)N2CCOCC2)c1,2,i,2,-3,12,4
CCc1cccc(CC)c1NC(=O)NC1CCCCC1,1,i,1,-2,-2,-4
O=c1c2ccccc2oc2cc(NCCCN3CCOCC3)ccc12,-30,i,-6,0,55*,1
CCc1cccc(CC)c1NC(=S)NCc1ccc2c(c1)OCO2,1,i,-3,1,-4,5
Cc1cc(C)c[n+](-c2nc3ccccc3nc2C(=C=[N-])C#N)c1,-7,i,44*!,1,11,33
COC(=O)c1c(NC(C)=O)sc2c1CCCCC2,1,i,2,-1,13,104*
CC(C)N1CC=C2C(C#N)=C(N)C(C#N)(C#N)[C@H](c3ccoc3)[C@H]2C1,nt,nt,nt,-79,56*,nt
Cc1cc2ncn(CC(O)COC3CCCCC3)c2cc1C (stereo not given),1,i,1,-2,-17,6
N#Cc1c(N(CCO)CCO)nc(N)c2c(N)nc3c(c12)CC(=O)N3CC1CCCO1 (stereo not given),-38,i,1,1,101*,12
C=CCSC1=N/C(=C\c2sccc2C)C(=O)S1,-57,i,-2,1,14,-1
SMILES,SENP1 FRET inh,Rpn11 block,HNF4A DNA FP,TPT1 inhibitor,UBC9 SUMO inh,CSN inh
O=C1c2cc([N+](=O)[O-])ccc2-c2cc(Br)c(N=C(NO)C(F)(F)F)cc21,69*,nt,19,nt,nt,12
CC[C@]12c3[nH]c4ccc(Cl)cc4c3CCN1C(=O)[C@@H](CC(=O)NCCN1CCOCC1)C[C@@H]2C(=O)N1CCN(C(=O)c2ccco2)CC1,2,i,-1,nt,nt,95*
S=C1NCN(Cc2ccco2)CN1,1,i,2,2,6,3
CCN(CC)CCNc1nc(-c2ccccc2)c2c(c1C#N)CC(C)(C)OC2,3,i,0,-3,19,2
Cc1ccc(NC(=S)Nc2cccc3cnccc23)c(C)c1,-3,i,1,1,97*,11
CCS(=O)(=O)N1N=C(c2cccc(NS(C)(=O)=O)c2)CC1c1ccccc1 (stereo not given),-95,nt,181,15,6,125
O=C1NC[C@H](CC2CCCCC2)N(CCc2cc(C(F)(F)F)cc(C(F)(F)F)c2)C1=O,-1,nt,-2,nt,nt,48*
Clc1cc(Cl)c2nc(N3CCCCC3)sc2c1,1,i,-2,-2,-7,3
Cc1nc2sc3c(c2c(=O)o1)CCC3,-8,i,-2,4,4,3
Nc1ccc(N2CCCCC2)c2nonc12,13,i,0,3,102,-9
CN1CCN(C2CN(Cc3ccc(F)cc3)S(=O)(=O)C2)CC1 (stereo not given),2,i,-7,nt,nt,-3
O=c1c2ccccc2cnn1Cc1n[nH]c(=S)n1C1CC2CCC1C2 (stereo not given),3,i,0,-1,2,3
CC(OC(=O)CSc1ccc([N+](=O)[O-])cc1)C(=O)NCc1ccco1 (stereo not given),4,i,-1,-1,nt,-1
Cc1cccc(C=Nc2ccc3c4c(cccc24)CC3)c1O,54,i,9,10,10,3
COc1ccc(NC(=O)CSc2nc3n[nH]c(C)c3c(=N)n2-c2ccc(Cl)c(C)c2)cc1OC,-2,i,-2,1,22,36*
Cc1ccc2c(ccc[n+]2CC(=O)c2ccccc2)c1,9,i,-3,10,4,2
CC(=O)N(C)c1ccc(NC(=S)Nc2cccc3ccccc23)cc1,-23,i,-1,0,95*,19
